Source: PubChem (Johns Hopkins Ion Channel Center)
A selection: hits, their analogues and other compounds. The true share with any hit is near 3.8%.
KCNQ1 pot: potentiates or activates the human KCNQ1 potassium channel; P51787; CHO-K1 KCNQ1, thallium flux FluxOR fluorescence; active compounds read high; B-score at 10 µM; hit rate 0.35% among 310,000; AID 2648;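 active means fluorescence ratio B-score, a plate-corrected score, at least three library SD, with initial intensity B-score within 5 SD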
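assay system = CHO-K1 cells stably expressing KCNQ1 | medium = assay buffer, equal DMSO in all wells | timing = 37 °C overnight plating, 90-min dark dye load, 20-min compound pretreatment | measured by = kinetic FluxOR thallium fluorescence, 10-s 1-Hz baseline, 110-s post-stimulus read | measure = fluorescence change relative to baseline, converted to B score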
KCNQ1 block: human KCNQ1 channel inhibition; CHO-K1 KCNQ1, FluxOR thallium flux fluorescence; active compounds read high; B-score at 10 µM; hit rate 1.3% among 310,000; AID 2642;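 active means compounds whose thallium flux B-score, printed positive for inhibition, exceeds three library SD while starting fluorescence stays within three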;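 further: channel opened by potassium depolarization with thallium stimulus after 20 min compound exposure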
KCNK3 block: human KCNK3 channel inhibition, primary screen; O14649; CHO-KCNK3 thallium flux, FluxOR fluorescence; active compounds read low; B-score at 10 µM; hit rate 0.84% among 340,000; AID 602410;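 active means B-score under library mean minus 4 SD, starting fluorescence ratio at most library mean plus 5 SD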;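 further: more negative B-score means stronger inhibition of thallium flux through KCNK3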
KCNK9 block: human KCNK9 channel inhibition | Q9NPC2 | HEK293 KCNK9, FluxOR thallium flux fluorescence; active compounds read low | B-score at 10 µM | hit rate 1.2% among 310,000;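 active means ratio B-score over 3 SD below the library mean, with starting fluorescence within 5 SD of its mean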;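 further: negative B-score means less thallium flux so channel inhibition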
Kir21 block: blocks the mouse Kir2.1 inward-rectifier potassium channel. hit rate 0.85% among 310,000. P35561. HEK293-Kir2.1, FluxOR thallium flux fluorescence; active compounds read low. B-score at 10 µM;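 active means fluorescence ratio B-score at or below minus 3 SD of library scores, with starting-brightness B-score within 2 SD, cut at about -4.2 in these data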;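 further: channel flux triggered by added potassium and thallium sulfate stimulus; B-score of peak minus minimum fluorescence over baseline after thallium stimulus; more negative B-score means stronger Kir2.1 block with less thallium influx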
Target sequence (P35561 whole entry, looked up): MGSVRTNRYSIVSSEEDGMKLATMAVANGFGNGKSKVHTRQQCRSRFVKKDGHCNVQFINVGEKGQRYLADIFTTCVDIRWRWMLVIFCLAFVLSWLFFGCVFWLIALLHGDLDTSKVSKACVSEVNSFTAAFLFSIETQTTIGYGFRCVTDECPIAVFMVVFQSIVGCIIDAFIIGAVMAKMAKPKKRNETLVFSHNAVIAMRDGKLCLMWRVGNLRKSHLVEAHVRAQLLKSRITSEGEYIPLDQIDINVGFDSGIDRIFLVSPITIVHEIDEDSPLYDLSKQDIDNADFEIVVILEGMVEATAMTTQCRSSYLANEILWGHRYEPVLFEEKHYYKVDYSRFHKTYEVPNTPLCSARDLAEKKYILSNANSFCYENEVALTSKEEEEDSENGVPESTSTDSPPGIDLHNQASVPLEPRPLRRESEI
hERG protect: shields human hERG channel from block by proarrhythmic agents | Q12809 | CHO-hERG, FluxOR thallium flux, dofetilide IC70 present | hit rate 0.51% among 310,000 | activation (rescue from dofetilide block), less the hit threshold, % at 10 µM;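 active means activation above the mean of controls blocked by dofetilide plus 5 SD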;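 further: thallium influx through hERG after potassium depolarization seen as dye fluorescence rise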
KCNK9 inh conf: human KCNK9 inhibitor confirmation; shares compounds with KCNK9 block; HEK293 KCNK9 cells, FluxOR thallium flux fluorescence; inhibition, % at 10 µM; hit rate 43% among 4,900;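 active means thallium signal inhibited by more than 5 SD of the compound-free buffer control wells, on both duplicate plates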;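 further: 0% = assay buffer control wells without compound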
Kir21 sel: mouse Kir2.1 off-target activity of KCNK9 modulators | shares compounds with KCNK9 block | Kir2.1 cells, FluxOR thallium flux fluorescence | inhibition, % at 10 µM | hit rate 4% among 4,900 | AID 492993;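 active means thallium signal drop more than 5 SD beyond the mean of the no-compound control wells, seen in both duplicate plates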;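 further: signal is fluorescence rise after thallium addition divided by baseline fluorescence; plate controls were assay buffer only for no effect and full block by chlorpromazine control for full effect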
KCNK9 uninduced: non-induced cell nonspecific activity of KCNK9 modulators. shares compounds with KCNK9 block. non-induced KCNK9-HEK293, FluxOR thallium flux. inhibition, % at 10 µM. hit rate 40% among 4,900. AID 492997;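 active means thallium signal drop beyond 5 SD of the untreated control mean, on both duplicate plates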;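 further: plate controls were buffer only IC0 wells for no effect and SID17386958 at its maximal inhibitory level for full effect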
Starred values were filed as active, the others as inactive; i = inactive; / = not tested or not shown.

SMILES	KCNQ1 pot	KCNQ1 block	KCNK3 block	KCNK9 block	Kir21 block	hERG protect	KCNK9 inh conf	Kir21 sel	KCNK9 uninduced
O=C(c1cc2cc(F)ccc2[nH]1)N1CCN(c2cccc(Cl)c2)CC1	i	i	i	i	-0.92	-6.2	i	i	i
O=C1/C(=C\c2cccc(O)c2O)SC(=S)N1Cc1ccccc1	i	i	i	i	0.02	0.1	/	/	/
O=C(Nc1cccnc1)c1ccc2nc(-c3ccccc3)c(-c3ccccc3)nc2c1	i	i	i	-10.9*	-1.08	-9.9	42.0%*	i	39.5%*
COC(=O)CNC(c1ccccc1)c1cc(Br)ccc1NC(=O)CNC(=O)OCc1ccccc1 (stereo not drawn)	i	i	i	-14.7*	1.24	-6.3	63.5%*	i	32.5%*
CCOC(=O)C(Oc1ccc2c(-c3ccc(OC)cc3)cc(=O)oc2c1C)c1ccccc1 (stereo not drawn)	i	i	i	-11*	1.41	-4.9	49.5%*	i	31.5%*
COC(=O)C1=C(C)N(Cc2ccc(C)cc2)C(=O)/C1=C\c1ccc(O)c(OC)c1	i	i	i	-8.92*	-0.35	-20.5	62.5%*	i	40.0%*
COc1ccc(-n2sc3c(c2=S)-c2cc(OC)ccc2NC3(C)C)cc1	i	i	i	i	0.23	-8.7	/	/	/
NNC(=O)c1sccc1OCc1ccc(Cl)cc1Cl	i	i	i	i	-1.83	-11.6	/	/	/
Cc1ccc(C2CC(c3ccccc3)=NN2c2ccccc2)o1 (stereo not drawn)	i	8*	i	-9.09*	-1.55	-11.9	41.0%*	i	29.5%*
CCNc1nc(-c2ccc(Cl)cc2)cs1	i	i	i	i	-0.18	-10.1	/	/	/
O=C(COC(=O)c1cc(-c2cccc3ccccc23)nc2ccccc12)NC1CCS(=O)(=O)C1 (stereo not drawn)	i	i	i	i	-0.87	-16.4	/	/	/
CCOc1ccccc1N1CCN(C(=O)c2cc3c(C)cc(C)cc3[nH]2)CC1	i	i	i	-8.29*	-1.06	-6.2	i	i	i
O=C(O)c1cc(-c2ccc(O)cc2)on1	i	i	i	i	-1.15	-5.4	/	/	/
CCOc1ccc2ncc(C(=O)c3ccc(OC)cc3)c(N3CCN(CC)CC3)c2c1	i	i	i	i	0.36	-9.7	/	/	/
Cc1cccc2sc(N(CCCN(C)C)C(=O)c3ccc(C(=O)c4ccccc4)cc3)nc12	i	i	i	i	1.48	-22.8	i	i	i
Cc1ccc(NC(=S)N(CCN(C)C)C(C)c2ccco2)cc1C (stereo not drawn)	i	i	i	i	-0.16	-5.6	/	/	/
COc1cc(CN(C)C(=O)C(=O)c2c[nH]c3ccccc23)ccc1O	/	/	i	/	/	/	/	/	/
N#CC1=C(S)N(c2ccccc2)C(c2ccc(-c3ccc(Cl)c(Cl)c3)o2)NC1=O (stereo not drawn)	i	i	i	i	-6.21*	-16.3	i	i	i
O=C(Nc1nc(-c2cc3ccccc3oc2=O)cs1)c1ccc(Br)o1	i	i	i	-9.93*	0.44	-2.8	26.5%*	i	i
COC(=O)c1cc(CN2CCN(c3ccccc3C)CC2)ccc1O	i	i	i	i	-1.24	-15.4	i	i	i
CN1C(=O)NC(c2cccc([N+](=O)[O-])c2)C2=C1CCCC2=O (stereo not drawn)	i	i	i	i	0.64	-0.2	/	/	/
COc1ccccc1CN1CCN(S(=O)(=O)c2ccccc2)CC1	i	i	i	i	-0.36	1.5	i	i	i
OCc1cccc(Nc2ncnc3sc4c(c23)CCCCC4)c1	i	i	i	i	0.25	-9.0	/	/	/
